Compound activity: PubChem, several laboratories
T cell HTS: modulates CD8 T cell binding to vesicles. 2C CD8+ T cell-vesicle binding, flow cytometry; active compounds read low. response (vesicle binding), % at 7 µM. AID 2052. 330,000 compounds, 0.068% hits;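 active = response, share of CD8 T cells binding vesicles, and their 90th percentile fluorescence all below set limits, cut at about 80% in these data, passing the limit was not always enough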;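 also: values below 100% mean blocked vesicle binding to the CD8+ T cells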
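Assay system: 2C TCR transgenic mouse naive CD8+ T cells, MACS-purified | Read-out: CD8+ gate FL2 mean fluorescence as % of same-row positive control | Signal: High-throughput flow cytometry with anti-B7-1 and anti-CD8 staining | Timing: Binding step 1.5 h, 37 °C, antibody labelling 20 min, ice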
Arr AP2 block: inhibitors of human beta-arrestin and AP2 interaction; FITC-arrestin peptide / GST-AP2 beads, flow cytometry; AP2 beta2 appendage carries R879A mutation; inhibition, % at 10 µM; 340,000 compounds, 0.31% hits; AID 504490;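 active = inhibition above a set limit, near 3 SD of compounds lacking own fluorescence, cut at about 54% in these data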
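Material – GST-tagged AP2 beta2-adaptin appendage (R879A) on 4 µm glutathione beads · Probe or stimulus – fluorescein-tagged arrestin peptide at 50 nM final · Timing – 12 min plus 1 h, RT · Detection – bead flow cytometry, FITC channel · Read-out basis – inhibition as reduced fluorescein signal on beads, percent · Medium – PBS plus Tween 20 (0.05%) and BSA (0.1%)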
JMJD2C inh: inhibitors of human GASC-1 (JMJD2C) demethylase. Q9H3R0. GST-JMJD2C(1-420) H3K9me3 demethylation, DELFIA europium. inhibition, % at 2.35 µM. 330,000 compounds, 0.069% hits. AID 2099;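 active = more than half of a compound's replicate wells show inhibition beyond 50%, single wells judged on their own value; inconclusive = some, but no more than half, of replicates pass 50% inhibition; inactive = no replicate passes 50% inhibition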;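 also: signal counts dimethyl H3K9 product captured on neutravidin plate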
Target sequence (Q9H3R0 1-420 limits assumed): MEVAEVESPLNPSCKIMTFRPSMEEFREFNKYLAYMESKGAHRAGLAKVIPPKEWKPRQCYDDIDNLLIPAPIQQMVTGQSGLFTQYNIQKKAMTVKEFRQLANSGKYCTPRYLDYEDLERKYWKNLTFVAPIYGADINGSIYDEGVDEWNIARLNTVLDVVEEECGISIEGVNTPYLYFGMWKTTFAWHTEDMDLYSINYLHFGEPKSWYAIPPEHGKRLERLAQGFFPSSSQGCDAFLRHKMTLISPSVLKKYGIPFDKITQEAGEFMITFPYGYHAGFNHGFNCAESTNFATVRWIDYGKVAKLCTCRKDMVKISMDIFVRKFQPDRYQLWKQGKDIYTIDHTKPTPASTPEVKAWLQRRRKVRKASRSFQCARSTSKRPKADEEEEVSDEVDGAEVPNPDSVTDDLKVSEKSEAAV
HDAC3 inh: human HDAC3 inhibition; recombinant HDAC3, fluorogenic peptide/trypsin coupled, fluorescence; inhibition, % at 8.3 µM; 320,000 compounds, 0.15% hits; AID 2718; in the data active = inhibition above about 26%, passing the limit was not always enough; inconclusive = no clear call, values can overlap the other calls
LANA-H2A inh: blocks KSHV LANA binding to histone H2A/H2B. Q9QR71. cell-free LANA-H2A/H2B peptide, fluorescence polarization. inhibition, % (concentration not given with the values). 320,000 compounds, 0.6% hits. AID 2629; in the data active = inhibition mostly above about 10%, no sharp cut-off; inactive = mostly below about 6.7%
DSG3 Ab inh: human desmoglein-3 autoantibody binding inhibition. P32926. DSG3-coupled beads, scFv-anti-DSG3-GFP binding, flow cytometry; active compounds read low. binding (percent of control), % at 10 µM. 310,000 compounds, 0.48% hits;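 active = binding more than 3 SD below its plate's average and above zero; inconclusive = below that plate limit but binding exactly zero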;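 also: hits lower antibody fragment binding to DSG3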
Arr AP2 CP1: inhibitors of human beta-arrestin and AP2 interaction | shares compounds with Arr AP2 block | GST-AP2 beads, FITC arrestin peptide binding, flow cytometry; GST-fused beta2-adaptin appendage, R879A mutant | inhibition, % at 10 µM | 1,300 compounds, 2% hits | AID 504908;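 active = inhibition above a set limit, roughly 3 SD of non-fluorescent compound noise, cut at about 38% in these data; inactive = inhibition at or below that limit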;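 also: loss of bead fluorescence from 50 nM FITC arrestin peptide bound to appendage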
GST GSH counter: counter-screen for beta-arrestin AP2 inhibitors: GST-GSH bead binding | GST-fluorescein binding to GSH beads, fluorescence | shares compounds with Arr AP2 block | 1,300 compounds, 2% hits | inhibition, % at 10 µM;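 active = inhibition above 50%, about 3 SD of the inhibition seen with non-fluorescent compounds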;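 also: fluorescein maleimide labelled GST captured on 4 micron glutathione beads; higher means more loss of bead fluorescence from quenching or blocked binding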
A number is an active result; i = inactive; ? = inconclusive; nt = no result given. Rows were chosen to be rich in hits. Some 1.6% of all compounds tested hit in one or more screens of this group.

SMILES	T cell HTS	Arr AP2 block	JMJD2C inh	HDAC3 inh	LANA-H2A inh	DSG3 Ab inh	Arr AP2 CP1	GST GSH counter
O=C(c1cccn2c(=O)c3ccccc3nc12)N1CCN(c2ccccn2)CC1	i	i	i	i	i	i	nt	nt
Cc1cccn2c(CN[C@H]3CCCCNC3=O)c(C(=O)N3CCOCC3)nc12	i	i	i	i	i	i	nt	nt
COc1cc2c(cc1NC(=O)COC(=O)c1ccc(C(C)(C)C)cc1)oc1ccccc12	i	i	i	i	i	i	i	i
Cc1nc2ccc(C(=O)N/N=C/c3ccccc3O)cc2[nH]1	i	i	i	i	i	i	nt	nt
COc1ccc(C(=O)C2CCCN(C(=O)C3=CCCC3)C2)cc1OC (stereo not drawn)	i	59	nt	i	i	i	i	nt
COc1cccc(CNC(=O)COC(=O)C23CC4CC(CC(Cl)(C4)C2)C3)c1	i	i	i	i	i	nt	nt	nt
CCNC(=S)Nc1ccc(C)c(S(=O)(=O)Nc2ccccc2OC)c1	i	i	i	i	i	i	nt	nt
COc1ccc(C(=O)Nc2ccc(O)c3ccccc23)cc1	i	i	i	i	i	i	nt	nt
C/C(=N\OCC(=O)OCC(=O)NC(=O)c1ccc(OC(F)F)cc1)c1ccc2c(c1)OCO2	i	i	i	i	i	i	nt	nt
CCOC(=O)C1=C(COC(=O)COc2cc(C)ccc2C)NC(=O)NC1C (stereo not drawn)	i	i	i	i	i	i	i	i
N=c1c2cn[nH]c2nc(SCC(=O)c2ccc(Br)cc2)n1-c1ccc(Br)cc1	i	74	i	i	i	i	i	i
Cc1c(CCOC(=O)C23CC4CC(CC(C4)C2)C3)sc[n+]1CC#N	i	i	i	i	i	i	nt	nt
CCOC(=O)C1=C(COC(=O)c2c(OC)cccc2OC)NC(=O)NC1C (stereo not drawn)	i	i	i	i	i	i	nt	nt
COc1ccc(OC(=O)c2cccnc2)cc1	i	i	i	i	i	i	nt	nt
Cn1c(=O)n(C)c2cc(N3CCCCC3)c(NC(=O)c3ccccc3)cc21	i	i	i	i	i	i	i	i
COCCNc1nc2ccccc2nc1NS(=O)(=O)c1ccc(C)cc1C	i	105	i	i	i	i	i	i
Cc1cccc([C@@H]2[C@@H]3C(=O)N(Cc4ccccc4)C(=O)[C@@H]3[C@]3(C)C(=O)N(c4ccc(C(F)(F)F)cc4)C(=O)N23)c1	i	i	i	i	i	i	nt	nt
Cc1ccc(NC(=O)C2CCCN2c2nn3c(=O)cc(C)nc3s2)cc1 (stereo not drawn)	i	i	i	i	i	i	nt	nt
CCc1cccc(NC(=O)[C@@H]2CCCN2C2=NS(=O)(=O)c3ccccc32)c1	i	i	i	i	i	nt	nt	nt
CCOC(=O)C1=C(COC(=O)C(CC)c2ccccc2)NC(=O)NC1C (stereo not drawn)	i	67	i	i	i	?	i	i
Cc1ccc(NC(=O)c2cc(-c3ccc(C)o3)nc3ccccc23)cc1	i	i	i	i	i	i	nt	nt
CCN(CC)S(=O)(=O)c1ccc(C(=O)Nc2ccc(Cc3ccncc3)cc2)cc1	i	56	i	i	i	i	i	i
COc1ccc(OC(=O)N(C)C[C@@H]2OCc3cn(nn3)CCCC(=O)N([C@@H](C)CO)C[C@H]2C)cc1	nt	nt	nt	nt	nt	i	nt	nt
COC(=O)c1c(NC(=O)CN2C(=O)NC3(CCc4ccccc4C3)C2=O)sc2c1CCCCC2 (stereo not drawn)	i	106	i	i	i	i	i	i
CN(Cc1ccccn1)C(=O)C1CCC(=O)N(Cc2cccc(F)c2)C1 (stereo not drawn)	i	i	i	i	i	i	nt	nt
SMILES	T cell HTS	Arr AP2 block	JMJD2C inh	HDAC3 inh	LANA-H2A inh	DSG3 Ab inh	Arr AP2 CP1	GST GSH counter
CC(=O)N(CCN(C(C)=O)c1ccccc1)c1ccccc1	i	i	i	i	i	i	nt	nt
CC(C)CCNC(=O)CCn1nc(-c2ccc(Cl)cc2)ccc1=O	i	i	i	i	i	i	nt	nt
CC(C)(C)OC(=O)N(CCc1ccccc1)Cc1ccc(OCc2cccc(NC(=O)C3CCC3)c2)cc1	nt	i	nt	nt	nt	i	nt	nt
COc1ccccc1C(=O)NCCC(=O)N1CCN(C(C)=O)CC1	i	61	i	i	i	i	i	i
CCn1c(=O)n(CC)c2cc(N3CCCC3)c(NC(=O)c3ccc(C)cc3)cc21	i	i	i	?	i	nt	i	nt
CCn1c(=O)n(CC)c2cc(N3CCCC3)c(NC(=O)c3ccccc3)cc21	i	i	i	i	i	i	i	i
CN(N=Cc1ccc([N+](=O)[O-])cc1)c1ccccn1	nt	nt	nt	nt	nt	i	nt	nt
COc1ccc(C)cc1S(=O)(=O)Nc1ccc2c(c1)N(C(C)=O)CCC2	i	i	i	i	i	i	nt	nt
CCOC(=O)c1cc2c(nc1NC(=S)NCc1ccccc1)CCCC2	i	103	i	nt	i	i	i	i
CC(Oc1ccc(F)cc1)C(=O)Nc1ccccc1C(=O)N1CCCCC1 (stereo not drawn)	i	i	i	i	i	nt	nt	nt
Cn1cccc1/C=C(/C#N)C(N)=S	i	i	i	nt	nt	i	nt	nt
COc1cccc2c(=O)n(CC(=O)Nc3ccccc3)ccc12	i	i	i	i	i	i	nt	nt
Cc1cccc2cc(C#N)c(NCCNC(=O)NC3CCCCC3)nc12	i	i	i	i	i	nt	nt	nt
Cc1ccn2c(NC(=O)C(C)(C)Oc3ccc(Cl)cc3)c(-c3cccs3)nc2c1	i	60	i	i	i	i	i	i
COc1ccc(CCNC(=O)CNCC2CCCCC2)cc1OC	i	i	i	i	i	i	nt	nt
CC(C)C[C@H](NC(=O)c1nc[nH]c1C(=O)NCC(=O)OC(C)(C)C)C(=O)OCc1ccccc1	i	i	i	i	i	i	nt	nt
CCC(=O)C1CCCN(C(=O)c2ccc(OC3CCN(C(=O)CCOC)CC3)cc2)C1 (stereo not drawn)	i	i	i	i	i	i	nt	nt
Cc1cc(NC(=O)c2cnn3c(C(F)F)cc(-c4ccccc4)nc23)no1	i	i	i	i	i	i	i	i
CCOC(=O)c1cc2c(ccn2C)n1Cc1ccc(Cl)cc1	i	54	i	i	i	i	i	i
COc1cc2c(cc1NC(=O)C(C)Sc1ccc(C)cc1)oc1ccccc12 (stereo not drawn)	i	i	i	i	i	i	i	nt
O=C(COC(=O)c1ccc(Cl)nc1)NCc1ccco1	i	i	i	i	i	i	nt	nt
CN(C)c1oc(COc2ccc(F)cc2)nc1C#N	i	55	i	i	i	i	i	i
O=C1CC(c2ccco2)CC(O)=C1C=NCCN1CCN(C(=S)Nc2ccccc2)CC1 (stereo not drawn)	i	56	i	i	i	i	i	i
